Measurements as given in ChEMBL document CHEMBL3352272, “Discovery of 2-[5-(4-Fluorophenylcarbamoyl)pyridin-2-ylsulfanylmethyl]phenylboronic Acid (SX-517): Noncompetitive Boronic Acid Antagonist of CXCR1 and CXCR2” (J Med Chem, 2014).
Active and inactive are the calls of the source. The rule behind the calls is not given here.

How the values were obtained:
[1] = molecular target: T1, C-X-C chemokine receptor type 2 (Homo sapiens, UniProt P25025); test: Antagonist activity at CXCR2 in human PMNs assessed as inhibition of CXCL1-induced intracellular Ca2+ release by fluorescence based calcium flux assay; assay type: functional, cell-based
T1 sequence (P25025 whole entry): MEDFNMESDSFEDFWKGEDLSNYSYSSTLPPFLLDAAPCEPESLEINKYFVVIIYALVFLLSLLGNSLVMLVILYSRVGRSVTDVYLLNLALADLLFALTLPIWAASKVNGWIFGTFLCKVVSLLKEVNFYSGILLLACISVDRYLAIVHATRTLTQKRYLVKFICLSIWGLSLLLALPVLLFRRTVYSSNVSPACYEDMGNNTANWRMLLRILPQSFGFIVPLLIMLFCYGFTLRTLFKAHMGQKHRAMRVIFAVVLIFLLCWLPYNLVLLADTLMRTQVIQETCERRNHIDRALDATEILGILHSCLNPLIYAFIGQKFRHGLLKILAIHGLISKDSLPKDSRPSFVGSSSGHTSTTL

[2] = molecular target: T1, C-X-C chemokine receptor type 2; test: Antagonist activity at human CXCR2 expressed in HEK293 cells assessed as inhibition of […]-induced [35S]GTPgammaS binding after 60 mins; assay type: functional, cell-based
Procedure, shortened: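 HEK293 cells stably expressing human CXCR2 were pretreated with compound, then lysed (5 mM Tris-HCl pH 7.5, EDTA, EGTA) and membranes spun at 30000g. […] Nonspecific binding was taken with 10 μM GTPγS. IC50 came from nonlinear regression.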

[3] = molecular target: T2, C-X-C chemokine receptor type 2 (Homo sapiens) (UniProt P25025); test: Displacement of [125I]CXCL8 from human CXCR2 expressed in HEK293 cell membranes up to 10 uM by liquid scintillation counting method
T2 sequence (whole entry): T1 sequence (P25025 whole entry)
Procedure, shortened: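 After 1 h at room temperature, membranes were filtered and counted by scintillation. Results were expressed as % of control specific binding.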

[4] = molecular target: T2, C-X-C chemokine receptor type 2 (Homo sapiens); test: Effect on cell surface expression of human CXCR2 expressed in HEK293 cell […] at 10 uM incubated for 60 mins by FACS method; assay type: cell-based
Procedure, shortened: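 Stably CXCR2-expressing HEK293 cells were pretreated with 10 μM compound or 1% DMSO for 60 min. They were stained with PE-conjugated anti-human CXCR2 mAb (1:100) at 4 °C for 60 min, fixed in 2% formaldehyde and analysed by flow cytometry. Non-expressing HEK293 cells served as the negative control.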

[5] = molecular target: T2, C-X-C chemokine receptor type 2 (Homo sapiens); test: Antagonist activity at human CXCR2 expressed in HEK293 cells assessed as reduction in CXCL8-induced ERK1/2 phosphorylation at 10 uM after 30 mins by Western blotting method; assay type: cell-based
Procedure, shortened: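 Cells were lysed at 0, 5, 15 and 30 min. About 50 μg of protein was run on 10% SDS-PAGE, blotted, and probed for phospho-ERK1/2 and total ERK1/2 with an HRP secondary.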

[6] = molecular target: T3, Interleukin-8 receptors, CXCR1/CXCR2 (Homo sapiens, UniProt P25025+P25024); test: Antagonist activity at CXCR1/CXCR2 in human PMNs assessed as inhibition of CXCL8-induced intracellular Ca2+ release by fluorescence based calcium flux assay; assay type: functional, cell-based
T3 sequence (P25025 whole entry): T1 sequence (P25025 whole entry)
T3 sequence (P25024 whole entry): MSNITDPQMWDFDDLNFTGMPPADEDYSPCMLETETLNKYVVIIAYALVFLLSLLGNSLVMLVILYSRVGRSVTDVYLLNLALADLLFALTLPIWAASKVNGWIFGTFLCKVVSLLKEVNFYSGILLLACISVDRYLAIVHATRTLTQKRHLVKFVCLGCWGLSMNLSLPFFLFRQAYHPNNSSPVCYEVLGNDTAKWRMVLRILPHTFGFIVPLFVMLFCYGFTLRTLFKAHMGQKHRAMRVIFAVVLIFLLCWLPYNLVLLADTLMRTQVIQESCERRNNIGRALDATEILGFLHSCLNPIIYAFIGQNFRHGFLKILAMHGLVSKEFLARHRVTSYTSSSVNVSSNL

[7] = molecular target: T4, C5a anaphylatoxin chemotactic receptor 1 (Homo sapiens, UniProt P21730); test: Antagonist activity at C5a receptor in human PMNs assessed as inhibition of C5a-induced intracellular Ca2+ release by fluorescence based calcium flux assay; assay type: functional, cell-based
T4 sequence (P21730 whole entry): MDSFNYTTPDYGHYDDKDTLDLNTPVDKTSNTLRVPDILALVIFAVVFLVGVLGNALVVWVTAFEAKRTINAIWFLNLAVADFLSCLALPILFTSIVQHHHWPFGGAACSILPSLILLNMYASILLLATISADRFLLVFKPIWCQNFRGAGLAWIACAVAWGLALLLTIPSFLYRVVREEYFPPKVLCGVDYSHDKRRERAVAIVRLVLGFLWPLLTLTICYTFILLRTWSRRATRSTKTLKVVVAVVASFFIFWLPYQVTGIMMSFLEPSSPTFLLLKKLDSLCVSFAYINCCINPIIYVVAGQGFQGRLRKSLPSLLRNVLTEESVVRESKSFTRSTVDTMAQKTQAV

[8] = molecular target: Platelet-activating factor receptor (Homo sapiens, UniProt P25105); test: Antagonist activity at platelet-activating factor receptor in human PMNs assessed as inhibition of PAF-induced intracellular Ca2+ release by fluorescence based calcium flux assay; assay type: functional, cell-based
fMet-Leu-Phe receptor = molecular target: T5, fMet-Leu-Phe receptor (Homo sapiens, UniProt P21462); test: Antagonist activity at fMLF receptor in human PMNs assessed as inhibition of fMLF-induced intracellular Ca2+ release by fluorescence based calcium flux assay; assay type: functional, cell-based
T5 sequence (P21462 whole entry): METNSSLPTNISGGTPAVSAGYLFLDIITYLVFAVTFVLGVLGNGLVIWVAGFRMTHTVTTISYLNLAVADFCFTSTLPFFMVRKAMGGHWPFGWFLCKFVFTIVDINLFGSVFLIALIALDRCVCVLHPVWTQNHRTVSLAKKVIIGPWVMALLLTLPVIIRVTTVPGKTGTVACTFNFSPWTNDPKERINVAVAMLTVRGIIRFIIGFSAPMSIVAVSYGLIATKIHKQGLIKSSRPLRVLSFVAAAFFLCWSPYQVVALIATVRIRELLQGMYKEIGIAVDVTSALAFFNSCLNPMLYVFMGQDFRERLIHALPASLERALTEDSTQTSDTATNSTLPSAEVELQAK

[9] = molecular target: T6, C-X-C chemokine receptor type 1 (Homo sapiens, UniProt P25024); test: Antagonist activity at human CXCR1 expressed in HEK293 cells assessed as inhibition of CXCL8-induced intracellular Ca2+ release by fluorescence based calcium flux assay; assay type: functional, cell-based
T6 sequence (P25024 whole entry): T3 sequence (P25024 whole entry)
Procedure, shortened: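 HEK293 cells were stably transfected with human CXCR1, with a pooled polyclonal line selected in 800 μg/mL G418. […] Fluorescence was read at ex 485/em 525, and max–min was taken as % of control.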

[10] = molecular target: T1, C-X-C chemokine receptor type 2; test: Antagonist activity at human CXCR2 expressed in HEK293 cells assessed as inhibition of CXCL8-induced intracellular Ca2+ release by fluorescence based calcium flux assay; assay type: functional, cell-based
[11] = molecular target: Interleukin-8 receptors, CXCR1/CXCR2 (Homo sapiens) (UniProt P25025+P25024); test: Antagonist activity at CXCR1/CXCR2 in human PMNs assessed as inhibition of CXCL8-induced intracellular Ca2+ release at 1 uM by fluorescence based calcium flux assay; assay type: functional, cell-based
Procedure, shortened: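 Dye-loaded hPMNs were preincubated with compound or 1% DMSO at 37 °C for 30 min, then resuspended in HBSS+ with compound re-added. […] Fluorescence (ex 485/em 525) was read every 5 s for 240–500 s at room temperature, and the max–min response was expressed as % of the DMSO control.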

Mus musculus = test: Antiinflammatory activity in CD1 Swiss mouse air pouch model of inflammation assessed as reduction in total cell count in inflammatory infiltrate at 0.2 mg/kg, iv dosed 3 hrs before carrageenan challenge and measured 4 hrs post carrageenan challenge by trypan blue staining based hemocytometry; assay type: functional, organism-based; set-up: dose 0.2 mg/kg
Procedure, shortened: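 Male CD1 Swiss mice aged 10–15 weeks received a 2 mL subcutaneous dorsal air injection, reinflated with 1.5 mL the next day. Compound in 20:20:80 PEG400:DMF:saline, or vehicle, was given iv by tail vein (n=5 per group). After 3 h, 1 mL of 2% carrageenan in PBS, or PBS, was injected into the pouch. After 4 h, pouch fluid plus a 2 mL PBS wash was collected, and trypan blue-stained cells were counted by hemocytometer. Statistics used Student's t-test.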

Sequence of Platelet-activating factor receptor (P25105 whole entry): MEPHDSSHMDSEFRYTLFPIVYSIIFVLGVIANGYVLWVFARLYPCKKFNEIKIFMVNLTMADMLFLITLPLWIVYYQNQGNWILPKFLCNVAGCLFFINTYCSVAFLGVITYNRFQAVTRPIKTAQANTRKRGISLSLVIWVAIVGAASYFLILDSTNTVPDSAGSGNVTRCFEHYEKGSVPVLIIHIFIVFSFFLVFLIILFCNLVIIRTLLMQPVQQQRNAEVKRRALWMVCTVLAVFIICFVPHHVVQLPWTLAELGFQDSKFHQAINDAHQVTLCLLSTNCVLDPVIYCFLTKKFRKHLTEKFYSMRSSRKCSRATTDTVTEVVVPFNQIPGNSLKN

Structure (SMILES)	IC50 [1] [µM]	also measured
O=C(Nc1ccc(F)cc1)c1ccc(SCc2ccc(-n3cccn3)cc2)nc1	> 10	–
Cc1nn(-c2ccccc2)nc1CSc1ccc(C(=O)Nc2ccc(F)cc2)cn1	> 5	–
Cc1nc(-c2cccc(CSc3ccc(C(=O)Nc4ccc(F)cc4)cn3)c2)cs1	> 5	–
COC(=O)c1cccc(CSc2ccc(C(=O)Nc3ccc(F)cc3)cn2)c1	> 5	–
O=C(c1ccc(SCc2ccccc2B(O)O)nc1)N(CC1CCCCN1)c1ccc(F)cc1 (stereo unspecified)	> 5	–
O=C(Nc1ccc(F)cc1)c1ccc(SCc2ccc([N+](=O)[O-])o2)nc1	> 5	–
O=C(O)c1ccc(CSc2ccc(C(=O)Nc3ccc(F)cc3)cn2)cc1	> 10	–
O=C(Nc1ccc(F)cc1)c1ccc(Sc2ccccc2)nc1	> 10	–
COC(=O)c1ccc(CSc2ccc(C(=O)Nc3ccc(F)cc3)cn2)cc1	> 10	–
O=C(Nc1ccc(F)cc1)c1ccc(SC2CCOC2=O)nc1 (stereo unspecified)	> 5	–
Cc1cccc(CSc2ccc(C(=O)Nc3ccc(F)cc3)cn2)c1F	> 10	–
O=C(Nc1ccc(F)cc1)c1ccc(SCC2CCCCO2)nc1 (stereo unspecified)	> 5	–
O=C(O)CSc1ccc(C(=O)Nc2ccc(F)cc2)cn1	> 5	–
O=C(Nc1ccc(F)cc1)c1ccc(SCc2ccc(-n3cncn3)cc2)nc1	> 10	–
O=C(Nc1ccc(F)cc1)c1ccc(SCc2cccc(OC(F)(F)F)c2)nc1	> 10	–
Cc1cc(CSc2ccc(C(=O)Nc3ccc(F)cc3)cn2)no1	> 5	–
Cc1nc(-c2ccc(CSc3ccc(C(=O)Nc4ccc(F)cc4)cn3)cc2)no1	> 5	–
CCOP(=O)(CSc1ccc(C(=O)Nc2ccc(F)cc2)cn1)OCC	> 10	–
O=C(Nc1ccc(F)cc1)c1ccc(SCC2CCOCC2)nc1	> 5	–
O=C(O)c1ccc(NC(=O)c2ccc(SCc3ccccc3B(O)O)nc2)cc1	> 10	–

Structure (SMILES)	IC50 [1] [µM]	also measured
O=C(Nc1ccc(F)cc1)c1ccc(SCc2ccncc2)nc1	> 5	–
O=C(Nc1ccc(F)cc1)c1ccc(SCc2ccccc2O)nc1	0.277	–
O=C(Nc1ccc(F)cc1)c1ccc(SCc2ccc(OC(F)(F)F)cc2)nc1	> 10	–
O=C(Nc1ccc(F)cc1)c1ccc(SCc2ccc([N+](=O)[O-])cc2)nc1	> 5	–
O=C(Nc1ccc(F)cc1)c1ccc(SCC2CCN(C(=O)OCc3ccccc3)CC2)nc1	> 10	–
O=C(Nc1ccc(F)cc1)c1ccc(SCc2ccc(-n3cccc3)cc2)nc1	> 10	–
O=C(Nc1ccc(F)cc1)c1ccc(SCc2ccccc2B(O)O)nc1	–	IC50 [2]: 0.06 µM; inhibition [3]: inactive; Activity [4]: inactive; inhibition [5]: Active; IC50 [6]: 0.036 µM; IC50 [7]: > 5 µM; IC50 [8]: > 5 µM; IC50 (fMet-Leu-Phe receptor): > 5 µM; IC50 [9]: 0.88 µM; IC50 [10]: 0.21 µM; inhibition [11]: Active; inhibition (Mus musculus): Active
O=C(Nc1ccc(F)cc1)c1ccc(SCc2ccccc2-c2cccs2)nc1	> 5	–
Cc1noc(-c2ccccc2)c1CSc1ccc(C(=O)Nc2ccc(F)cc2)cn1	> 10	–
Cc1nc(-c2cccc(CSc3ccc(C(=O)Nc4ccc(F)cc4)cn3)c2)no1	> 10	–
Cc1nc(-c2ccccc2)sc1CSc1ccc(C(=O)Nc2ccc(F)cc2)cn1	> 5	–
Cc1nc(-c2ccc(CSc3ccc(C(=O)Nc4ccc(F)cc4)cn3)cc2)cs1	> 10	–
Cc1n[nH]c(C)c1CCSc1ccc(C(=O)Nc2ccc(F)cc2)cn1	> 5	–
O=C(Nc1ccc(F)cc1)c1ccc(SCS(=O)(=O)c2ccccc2)nc1	> 5	–
O=C(Nc1ccc(F)cc1)c1ccc(SCc2ccc(C(F)(F)F)o2)nc1	> 5	–
Cc1onc(-c2ccccc2)c1CSc1ccc(C(=O)Nc2ccc(F)cc2)cn1	> 5	–
O=C(Nc1ccc(-c2nn[nH]n2)cc1)c1ccc(SCc2ccccc2B(O)O)nc1	> 10	–
O=C(Nc1ccc(F)cc1)c1ccc(SCc2cccc(-n3cccc3)c2)nc1	> 10	–
O=C(Nc1ccc(F)cc1)c1ccc(SC[N+](=O)[O-])nc1	> 10	–
Cc1nc(-c2ccc(C(F)(F)F)cc2)sc1CSc1ccc(C(=O)Nc2ccc(F)cc2)cn1	> 10	–
